{"source": "ChEMBL document CHEMBL5724801", "about": "“EUbOPEN Chemogenomics Library - Multiplex” (2024)", "test_system": "Fibroblast", "experiment": "Multiplex assay against human fibroblast", "assay_type": "toxicity, cell-based", "summary_of_the_method": "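Hoechst33342, BioTracker Green Microtubule Cytoskeleton Dye, MitoTracker Red and Annexin V Alexa Fluor 680 were added to live cells at seeding, and imaging on a CQ1 microscope at 37°C and 5% CO2 followed compound addition. Gating by CellPathfinder machine learning separated cells into Hoechst high-intensity objects or normal cells, then normal cells into healthy, pyknosed or fragmented nuclei, then pyknosed cells into mitotic or apoptotic. Per cents of healthy-nucleus cells are reported for the tubulin, mitochondrial-mass and membrane-permeability phenotypes.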", "key": {"[1]": {"settings": "12 h, 1 µM, compound concentration 1 uM"}, "[2]": {"settings": "12 h, 10 µM, compound concentration 10 uM"}, "[3]": {"settings": "24 h, 1 µM, compound concentration 1 uM"}, "[4]": {"settings": "24 h, 10 µM, compound concentration 10 uM"}, "[5]": {"settings": "48 h, 1 µM, compound concentration 1 uM"}, "[6]": {"settings": "48 h, 10 µM, compound concentration 10 uM"}}, "note": "Several values for one entry are separate records, joined by “and”; a condition that tells them apart may be missing. Equal entries are not always repeated."}
{"smiles": "Cl.c1ccc2c(c1)CCC[C@H]2Nc1nc2ccccc2[nH]1", "values": [{"measurement": "Population Apoptotic (%)", "setting": "[1]", "value": "11.32% and 10.42%"}, {"measurement": "Population Fragmented Nuclei (%)", "setting": "[1]", "value": "9.36% and 5.1%"}, {"measurement": "Population Healthy Nuclei (%)", "setting": "[1]", "value": "64.53% and 70.41%"}, {"measurement": "Population Hoechst High Intensity Objects (%)", "setting": "[1]", "value": 0, "unit": "%"}, {"measurement": "Population Membrane Permeable-Phenotype (%)", "setting": "[1]", "value": "6.11% and 2.17%"}, {"measurement": "Population Mitochondria Different-Phenotype (%)", "setting": "[1]", "value": "6.87% and 9.42%"}, {"measurement": "Population Mitotic Cells (%)", "setting": "[1]", "value": "88.68% and 89.58%"}, {"measurement": "Population Normal (%)", "setting": "[1]", "value": 100, "unit": "%"}, {"measurement": "Population Pyknosed Nuclei (%)", "setting": "[1]", "value": "26.11% and 24.49%"}, {"measurement": "Population Tubulin-Different-Phenotype (%)", "setting": "[1]", "value": "18.32% and 18.12%"}, {"measurement": "Total Cell Count", "setting": "[1]", "value": "203 and 196"}, {"measurement": "Population Apoptotic (%)", "setting": "[2]", "value": "5% and 13.89%"}, {"measurement": "Population Fragmented Nuclei (%)", "setting": "[2]", "value": "8.94% and 7.57%"}, {"measurement": "Population Healthy Nuclei (%)", "setting": "[2]", "value": "46.37% and 72.97%"}, {"measurement": "Population Hoechst High Intensity Objects (%)", "setting": "[2]", "value": 0, "unit": "%"}, {"measurement": "Population Membrane Permeable-Phenotype (%)", "setting": "[2]", "value": "8.43% and 2.96%"}, {"measurement": "Population Mitochondria Different-Phenotype (%)", "setting": "[2]", "value": "10.84% and 15.56%"}, {"measurement": "Population Mitotic Cells (%)", "setting": "[2]", "value": "95% and 86.11%"}, {"measurement": "Population Normal (%)", "setting": "[2]", "value": 100, "unit": "%"}, {"measurement": "Population Pyknosed Nuclei (%)", "setting": "[2]", "value": "44.69% and 19.46%"}, {"measurement": "Population Tubulin-Different-Phenotype (%)", "setting": "[2]", "value": "24.1% and 30.37%"}, {"measurement": "Total Cell Count", "setting": "[2]", "value": "179 and 185"}, {"measurement": "Population Apoptotic (%)", "setting": "[3]", "value": "11.36% and 6.25%"}, {"measurement": "Population Fragmented Nuclei (%)", "setting": "[3]", "value": "6.72% and 4.74%"}, {"measurement": "Population Healthy Nuclei (%)", "setting": "[3]", "value": "74.79% and 78.42%"}, {"measurement": "Population Hoechst High Intensity Objects (%)", "setting": "[3]", "value": 0, "unit": "%"}, {"measurement": "Population Membrane Permeable-Phenotype (%)", "setting": "[3]", "value": "4.49% and 2.01%"}, {"measurement": "Population Mitochondria Different-Phenotype (%)", "setting": "[3]", "value": "8.43% and 5.37%"}, {"measurement": "Population Mitotic Cells (%)", "setting": "[3]", "value": "88.64% and 93.75%"}, {"measurement": "Population Normal (%)", "setting": "[3]", "value": 100, "unit": "%"}, {"measurement": "Population Pyknosed Nuclei (%)", "setting": "[3]", "value": "18.49% and 16.84%"}, {"measurement": "Population Tubulin-Different-Phenotype (%)", "setting": "[3]", "value": "17.98% and 10.07%"}, {"measurement": "Total Cell Count", "setting": "[3]", "value": "238 and 190"}, {"measurement": "Population Apoptotic (%)", "setting": "[4]", "value": "6.56% and 11.11%"}, {"measurement": "Population Fragmented Nuclei (%)", "setting": "[4]", "value": "8.38% and 10.7%"}, {"measurement": "Population Healthy Nuclei (%)", "setting": "[4]", "value": "57.54% and 74.87%"}, {"measurement": "Population Hoechst High Intensity Objects (%)", "setting": "[4]", "value": 0, "unit": "%"}, {"measurement": "Population Membrane Permeable-Phenotype (%)", "setting": "[4]", "value": "2.91% and 1.43%"}, {"measurement": "Population Mitochondria Different-Phenotype (%)", "setting": "[4]", "value": "13.59% and 7.86%"}, {"measurement": "Population Mitotic Cells (%)", "setting": "[4]", "value": "93.44% and 88.89%"}, {"measurement": "Population Normal (%)", "setting": "[4]", "value": 100, "unit": "%"}, {"measurement": "Population Pyknosed Nuclei (%)", "setting": "[4]", "value": "34.08% and 14.44%"}, {"measurement": "Population Tubulin-Different-Phenotype (%)", "setting": "[4]", "value": "35.92% and 30.71%"}, {"measurement": "Total Cell Count", "setting": "[4]", "value": "179 and 187"}, {"measurement": "Population Apoptotic (%)", "setting": "[5]", "value": "7.14% and 20%"}, {"measurement": "Population Fragmented Nuclei (%)", "setting": "[5]", "value": "7.17% and 4.5%"}, {"measurement": "Population Healthy Nuclei (%)", "setting": "[5]", "value": "87.25% and 88%"}, {"measurement": "Population Hoechst High Intensity Objects (%)", "setting": "[5]", "value": 0, "unit": "%"}, {"measurement": "Population Membrane Permeable-Phenotype (%)", "setting": "[5]", "value": "0.91% and 2.27%"}, {"measurement": "Population Mitochondria Different-Phenotype (%)", "setting": "[5]", "value": "9.13% and 3.98%"}, {"measurement": "Population Mitotic Cells (%)", "setting": "[5]", "value": "92.86% and 80%"}, {"measurement": "Population Normal (%)", "setting": "[5]", "value": 100, "unit": "%"}, {"measurement": "Population Pyknosed Nuclei (%)", "setting": "[5]", "value": "5.58% and 7.5%"}, {"measurement": "Population Tubulin-Different-Phenotype (%)", "setting": "[5]", "value": "5.48% and 13.64%"}, {"measurement": "Total Cell Count", "setting": "[5]", "value": "251 and 200"}, {"measurement": "Population Apoptotic (%)", "setting": "[6]", "value": "21.05% and 50%"}, {"measurement": "Population Fragmented Nuclei (%)", "setting": "[6]", "value": "12.39% and 11.11%"}, {"measurement": "Population Healthy Nuclei (%)", "setting": "[6]", "value": "78.9% and 84.44%"}, {"measurement": "Population Hoechst High Intensity Objects (%)", "setting": "[6]", "value": 0, "unit": "%"}, {"measurement": "Population Membrane Permeable-Phenotype (%)", "setting": "[6]", "value": "1.74% and 4.21%"}, {"measurement": "Population Mitochondria Different-Phenotype (%)", "setting": "[6]", "value": "6.4% and 3.68%"}, {"measurement": "Population Mitotic Cells (%)", "setting": "[6]", "value": "78.95% and 50%"}, {"measurement": "Population Normal (%)", "setting": "[6]", "value": 100, "unit": "%"}, {"measurement": "Population Pyknosed Nuclei (%)", "setting": "[6]", "value": "8.72% and 4.44%"}, {"measurement": "Population Tubulin-Different-Phenotype (%)", "setting": "[6]", "value": "19.19% and 32.11%"}, {"measurement": "Total Cell Count", "setting": "[6]", "value": "218 and 225"}]}
